Source: ChEMBL document CHEMBL3792293, “A synthetic 2,3-diarylindole induces cell death via apoptosis and autophagy in A549 lung cancer cells” (Bioorg Med Chem Lett, 2016)
Calls of active or inactive are those of the source. The calls are words filed in the database; no cut-off is given here.

Assays:
A549 [1] = assay: Induction of apoptosis in human A549 cells assessed as early apoptotic cells at 50 uM after 24 hrs by Annexin V/7-AAD staining based flow cytometry (reference value: 8.55%); assay type: functional
A549 [2] = assay: Induction of autophagy in human A549 cells at 10 to 100 uM after 24 hrs by MDC-staining based fluorescence imaging analysis in presence of autophagy inhibitor bafilomycin A1; assay type: functional, cell-based
Summary of the method: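 A549 cells co-treated 24 h with 10, 50 or 100 μM plus or minus 10 nM bafilomycin A1. Autophagy was quantified by MDC staining fluorescence. Values are means of three independent experiments with SD.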

A549 [3] = assay: Induction of apoptosis in human A549 cells assessed as viable cells at 50 uM after 24 hrs by Annexin V/7-AAD staining based flow cytometry (reference value: 89.95%); assay type: functional; conditions: A549, 24 h, read-out: Activity
A549 [4] = assay: Induction of autophagy in human A549 cells assessed as increase in LC3-2 level at 10 to 100 uM after 24 hrs by Western blot analysis; assay type: functional, cell-based
Summary of the method: (§1)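 A549 cells exposed 24 h to 10, 50 or 100 μM, then harvested and analysed by Western blot for cleaved PARP and for LC3-II conversion.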

A549 [5] = assay: Induction of apoptosis in human A549 cells assessed as dead cells at 100 uM after 24 hrs by Annexin V/7-AAD staining based flow cytometry relative to control; assay type: functional
Summary of the method: (§2)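 A549 cells exposed for 24 h at 10, 50 or 100 μM, then stained with Annexin-V and 7AAD (Annexin-V and Dead Cell assay kit). Dead and apoptotic populations were counted by flow cytometry on a Muse Cell Analyzer and compared with untreated control. Values are averages of three independent experiments with SD.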

A549 [6] = assay: Cytotoxicity against human A549 cells assessed as reduction in cell viability after 72 hrs by MTT assay; assay type: functional, cell-based
Summary of the method: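 MTT viability screen in A549 cells with 72 h compound exposure; value reported as IC50.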

A549 [7] = assay: Induction of apoptosis in human A549 cells assessed as early apoptotic cells at 100 uM after 24 hrs by Annexin V/7-AAD staining based flow cytometry (reference value: 8.55%); assay type: functional
A549 [8] = assay: Induction of apoptosis in human A549 cells assessed as dead cells at 50 uM after 24 hrs by Annexin V/7-AAD staining based flow cytometry relative to control; assay type: functional; summary of the method: as §2
A549 [9] = assay: Induction of morphological changes in human A549 cells assessed as increase in vacuole appearance at 10 to 100 uM after 24 hrs; assay type: functional, cell-based
Summary of the method: (§3)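 A549 cells treated 24 h at 10, 50 or 100 μM, then photographed to assess rounding and vacuole appearance.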

A549 [10] = assay: Induction of apoptosis in human A549 cells assessed as increase in apoptotic cells at 10 to 100 uM after 24 hrs by Annexin V/7-AAD staining based flow cytometry in presence of autophagy inhibitor bafilomycin A1; assay type: functional, cell-based
Summary of the method: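 A549 cells treated 24 h at 10, 50 or 100 μM with or without 10 nM bafilomycin A1. Apoptosis was read by Annexin-V/7AAD on a Muse Cell Analyzer. Values are means of three independent experiments with SD, and significance was tested against control and between ± Baf.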

A549 [11] = assay: Induction of morphological changes in human A549 cells assessed as appearance of rounded cell at 10 to 100 uM after 24 hrs; assay type: functional, cell-based; summary of the method: as §3
A549 [12] = assay: Induction of apoptosis in human A549 cells assessed as increase in PARP cleavage after 24 hrs by Western blot analysis; assay type: functional, cell-based; summary of the method: as §1
A549 [13] = assay: Induction of apoptosis in human A549 cells assessed as early apoptotic cells at 10 uM after 24 hrs by Annexin V/7-AAD staining based flow cytometry (reference value: 8.55%); assay type: functional
A549 [14] = assay: Induction of apoptosis in human A549 cells assessed as late apoptotic cells at 100 uM after 24 hrs by Annexin V/7-AAD staining based flow cytometry (reference value: 1.5%); assay type: functional
A549 [15] = assay: Induction of apoptosis in human A549 cells assessed as viable cells at 10 uM after 24 hrs by Annexin V/7-AAD staining based flow cytometry (reference value: 89.95%); assay type: functional; conditions: A549, 24 h, read-out: Activity
A549 [16] = assay: Induction of cell morphological changes in human A549 cells at 10 to 100 uM after 3 hrs; assay type: functional, cell-based
A549 [17] = assay: Induction of autophagy in human A549 cells after 6 to 24 hrs by MDC-staining based fluorescence imaging analysis; assay type: functional, cell-based
Summary of the method: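 Autophagic vacuoles stained with monodansylcadaverine (MDC). Imaging was done after 24 h at 10, 50 or 100 μM. Relative fluorescence (Ex/Em 335/512 nm) was measured after 6 h at 6.2–100 μM.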

A549 [18] = assay: Induction of apoptosis in human A549 cells assessed as late apoptotic cells at 10 uM after 24 hrs by Annexin V/7-AAD staining based flow cytometry (reference value: 1.5%); assay type: functional
A549 [19] = assay: Induction of apoptosis in human A549 cells assessed as dead cells at 10 uM after 24 hrs by Annexin V/7-AAD staining based flow cytometry relative to control; assay type: functional; summary of the method: as §2
A549 [20] = assay: Induction of apoptosis in human A549 cells assessed as late apoptotic cells at 50 uM after 24 hrs by Annexin V/7-AAD staining based flow cytometry (reference value: 1.5%); assay type: functional
A549 [21] = assay: Induction of apoptosis in human A549 cells assessed as viable cells at 100 uM after 24 hrs by Annexin V/7-AAD staining based flow cytometry (reference value: 89.95%); assay type: functional; conditions: A549, 24 h, read-out: Activity
[22] = Homo sapiens, A549, 72 h, read-out: IC50

For COC(=O)c1ccc(-c2c(-c3ccccc3)[nH]c3ccccc23)cc1, the Activity (A549 [1]) was 17.45%, the Activity (A549 [2]) was “inactive” and the viability at 50 µM (A549 [3]) was 74.5%. The Activity (A549 [4]) was “Active”, the Activity (A549 [5]) was 0.15% and the IC50 (A549 [6]; [22]) was 5.17 µM. The Activity (A549 [7]) was 9.7%, the Activity (A549 [8]) was 0.25% and the Activity (A549 [9]) was “Active”. For the same compound, the Activity (A549 [10]) was “inactive”, the Activity (A549 [11]) was “Active” and the Activity (A549 [12]) was “Dose-dependent effect”. For the same compound, the Activity (A549 [13]) was 14%, the Activity (A549 [14]) was 39.7% and the viability at 10 µM (A549 [15]) was 82.8%. The Activity (A549 [16]) was “Active”, the Activity (A549 [17]) was “Dose-dependent effect” and the Activity (A549 [18]) was 2.8%. It also gave an Activity (A549 [19]) of 0.4%, an Activity (A549 [20]) of 7.75% and a viability at 100 µM (A549 [21]) of 50.5%.
In the case of O=[N+]([O-])c1ccc(-c2[nH]c3ccccc3c2-c2ccccc2)cc1, the IC50 (A549 [6]; [22]) is reported as 24.8 µM.
Nc1ccc(-c2c(-c3ccccc3)[nH]c3ccccc23)cc1 was tested, and the IC50 (A549 [6]; [22]) was 83.4 µM.
With Nc1ccc(-c2[nH]c3ccccc3c2-c2ccccc2)cc1 the IC50 (A549 [6]; [22]) was 54.7 µM.
N#Cc1ccc(-c2c(-c3ccccc3)[nH]c3ccccc23)cc1 was tested, and the IC50 (A549 [6]; [22]) was 18.3 µM.
O=[N+]([O-])c1ccc(-c2c(-c3ccccc3)[nH]c3ccccc23)cc1 showed an IC50 (A549 [6]; [22]) of 38.4 µM.
For CC(=O)Nc1ccc(-c2c(-c3ccccc3)[nH]c3ccccc23)cc1, the IC50 (A549 [6]; a549) was “ND(Insoluble)”.
CC(=O)Nc1ccc(-c2[nH]c3ccccc3c2-c2ccccc2)cc1 was tested, and the IC50 (A549 [6]; a549) was “ND(Insoluble)”.
With COC(=O)c1ccc(-c2[nH]c3ccccc3c2-c2ccccc2)cc1 the IC50 (A549 [6]; a549) was “ND(Insoluble)”.
With c1ccc(-c2[nH]c3ccccc3c2-c2ccccc2)cc1 the IC50 (A549 [6]; [22]) was 58.7 µM.
COc1ccc(-c2c(-c3ccccc3)[nH]c3ccccc23)cc1 was tested, and the IC50 (A549 [6]; [22]) was 30 µM.
For COc1ccc(-c2[nH]c3ccccc3c2-c2ccccc2)cc1, the IC50 (A549 [6]; [22]) was 288 µM.
N#Cc1ccc(-c2[nH]c3ccccc3c2-c2ccccc2)cc1 gave an IC50 (A549 [6]; [22]) of 15 µM.
